ChEMBL document CHEMBL4334444, “Studies of Jatrogossone A as a Reactive Oxygen Species Inducer in Cancer Cellular Models” (J Nat Prod, 2019)
Calls of active or inactive are those of the source. No cut-off for these calls is given here.

Columns and labels:
[1] = test system: B-ALL; test: Antiproliferative activity against mouse B-ALL cells expressing wild type BCR-ABL assessed as reduction in cell viability at 0.1 to 250 uM by CellTiter-Glo assay; format: functional, cell-based
In short: (§1)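 CellTiter-Glo luminescent viability readout. Cells kept at 37 °C under 5% CO2. HMEC primary cells grown in basal medium with growth kit; leukemia lines and murine BCR-ABL (WT, Bax/Bak DKO) cultured per earlier description. Positive controls: staurosporine 25 μM, gambogic acid 10 μM, a toxic quinoline. At least two biological replicates in technical triplicate; luminescence normalized to untreated controls; EC50 computed.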

[2] = test system: SEM cells; test: Antiproliferative activity against human SEM cells assessed as reduction in cell viability at 0.1 to 250 uM by CellTiter-Glo assay; format: functional, cell-based; in short: as §1
[3] = test system: HepG2; test: Antiproliferative activity against human HepG2 cells assessed as reduction in cell viability at 0.1 to 250 uM by CellTiter-Glo assay; format: functional, cell-based; in short: as §1
[4] = test system: PBMC; test: Cytotoxicity against human PBMC cells assessed as reduction in cell viability at 0.1 to 250 uM by CellTiter-Glo assay; format: cell-based; in short: as §1
[5] = test system: MCF7; test: Induction of apoptosis in human MCF7 cells assessed as increase in cleaved PARP 1 level at 1 to 10 uM after 3 hrs by Western blot analysis; format: functional, cell-based
In short: (§2)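 Western blot of KOPN-8 and MCF-7 lysates made in RIPA-type buffer (Tris pH 7.5, Triton X-100, deoxycholate, SDS) with protease and phosphatase inhibitors. 30 μg protein per lane was run on 4–12% Bis-Tris SDS-PAGE and transferred to nitrocellulose. Blots were probed for cleaved caspase-7 and PARP-1 and detected with IR-dye secondaries. Menadione served as positive control: 10 μM in KOPN-8, 30 μM in MCF-7. Blots are representative of three independent experiments.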

[6] = test system: KOPN-8; test: Induction of apoptosis in human KOPN8 cells assessed as decrease in caspase 3/7 level after 3 to 24 hrs by Western blot analysis; format: functional, cell-based; in short: as §2
[7] = test system: MCF7; test: Induction of apoptosis in human MCF7 cells assessed as decrease in caspase 3/7 level after 3 to 24 hrs by Western blot analysis; format: functional, cell-based; in short: as §2
[8] = test system: KOPN-8; test: Induction of mitochondrial membrane potential loss in human KOPN8 cells at 30 uM by TMRM staining based flow cytometric analysis; format: functional, cell-based; conditions: TDE = time-dependent effect
In short: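 TMRM flow cytometry. KOPN-8 (4 × 10^4 or 5 × 10^5 per well) or MCF-7 (2 × 10^4 or 2 × 10^5 per well) were seeded 24 h, then treated 24–48 h. FCCP 10 μM was added 10 min before staining as positive control. Cells were stained with TMRM 100 nM for 0.5 h, then PBS-washed, resuspended in PBS with 1% FBS and analysed by flow cytometry; DAPI flagged compromised cells.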

[9] = test system: MCF7; test: Induction of ROS generation in human MCF7 cells at 30 uM incubated for 1 hr by CellROX green reagent based fluorescence assay; format: functional, cell-based
In short: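 CellROX green ROS assay: cells exposed 1 h at 37 °C (30 μM) with DMSO 0.5% (v/v) negative control, menadione 10 μM positive control, ± NAC (100 μM per figure legend). CellROX green added at 5 μM final, 30 min more; washed, fixed in 4% paraformaldehyde 15 min, fluorescence read at 485 ex/535 em. Mean and SD of at least three experiments; two-way ANOVA.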

[10] = test system: U2OS; test: Induction of ROS generation in human U2OS cells at 30 uM incubated for 1 hr by CellROX green reagent based fluorescence assay; format: functional, cell-based
In short: (§3)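 CellROX green assay in MCF-7 or U2OS cells. Cells were exposed to test compound for 1 h at 37 °C alongside 0.5% DMSO (negative control) and menadione 10–30 μM (positive control), with or without NAC (50–500 μM) as scavenger. CellROX was then added at 5 μM final for 30 min. Cells were PBS-washed, fixed in 4% paraformaldehyde for 15 min, and fluorescence read at 535 nm.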

[11] = test system: MCF7; test: Induction of ROS generation in human MCF7 cells at 30 uM incubated for 1 hr in presence of NAC by CellROX green reagent based fluorescence assay; format: functional, cell-based; in short: as §3
[12] = test system: U2OS; test: Induction of ROS generation in human U2OS cells at 30 uM incubated for 1 hr in presence of NAC by CellROX green reagent based fluorescence assay; format: functional, cell-based; in short: as §3
[13] = test system: U2OS; test: Induction of mito-phagy in human U2OS cells transfected with mKeima-Red-Mito-7 at 1.25 to 2.5 uM incubated for 8 hrs by confocal scanning microscopic method; format: functional, cell-based
In short: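 U2OS stably expressing mKeima-Red-Mito-7 (G418 250 μg/mL selection, flow-sorted) were plated at 40 000 cells per well and incubated overnight. Cells were treated 8 h at 37 °C; DMSO 0.5% served as negative control. Live cells were imaged by confocal microscopy at 60×. Mitophagy was scored as the ratio of mitophagy-event fluorescence to cytoplasmic mitochondrial fluorescence. Values are mean and SD of at least three experiments.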

[14] = test system: KOPN-8; test: Upregulation of Trx expression in human KOPN8 at 1 uM after 24 hrs by Western blot analysis; format: functional, cell-based
In short: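 Western blot of KOPN-8 or MCF-7 lysates, 30 μg protein per lane on 4–12% Bis-Tris SDS-PAGE and transferred to nitrocellulose. Blots were probed with an oxidative stress defense antibody cocktail (catalase, SOD1, Trx, smooth muscle actin) and tubulin, and detected with IR-dye secondaries on a LI-COR Odyssey.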

[15] = test system: B-ALL; test: Antiproliferative activity against mouse B-ALL cells harboring Bax/Bak double knockout mutant assessed as reduction in cell viability at 1 to 10 uM by CellTiter-Glo assay; format: functional, cell-based; in short: as §1
[16] = test system: PBMC; test: Cytotoxicity against human PBMC cells assessed as cell viability at >100 uM by CellTiter-Glo assay; format: cell-based; in short: as §1
[17] = test system: KOPN-8; test: Induction of apoptosis in human KOPN8 cells at 10 uM by Annexin V-FITC and propidium iodide staining based flow cytometry; format: functional, cell-based; conditions: TDE = time-dependent effect
In short: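 KOPN-8 cells were plated at 1.00 × 10^6 per plate and held 12 h at 37 °C, then treated 24 h; positive control 2 μM staurosporine, vehicle DMSO. Cells were stained with Annexin V-FITC and PI and analysed by flow cytometry (FACSCalibur). Profiles are representative of three independent biological replicates.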

[18] = test system: B-ALL; test: Cytotoxicity against BCR-ABL positive p185-positive mouse B-ALL cells expressing human BCL-W assessed as inhibition of cell viability after 24 hrs by AnnexinV-FITC/propidium iodide staining based flow cytometric analysis; format: functional
[19] = test system: MDA-MB-231; test: Induction of ROS colocalization in mitochondria of human MDA-MB-231 cells at 30 uM incubated for 1 hr by CellROX green reagent/mitotracker deep red staining based confocal microscopic method; format: functional, cell-based
In short: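 MDA-MB-231 plated at 4 × 10^4/well in phenol-red-free medium, 12 h at 37 °C; for rescue, NAC 100 μM pretreatment 0.5 h. Compound 30 μM or DMSO for 1 h, then CellROX green 5 μM final, MitoTracker Deep Red 250 nM, Hoechst 33342 500 nM (0.5 h before imaging). Washed twice, live spinning-disk confocal at 63×; two independent experiments.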

[20] = Stability in CH3CN assessed as micheal adduct formation by measuring intact compound incubated for 16 hrs in presence of glutathione by NMR analysis; format: physicochemical

SMILES	inhibition [1]	inhibition [2]	inhibition [3]	Activity [4]	Activity [5]	Activity [6]	Activity [7]	Activity [8]	Activity [9]	Activity [10]	Activity [11]	Activity [12]	Activity [13]	Activity [14]	inhibition [15]	Activity [16]	Activity [17]	IC50 [18] [µM]	Activity [19]	Stability [20]
CC1=C2CC(C)(C)/C=C/C(=O)/C(C)=C\C3=C[C@H](C)C[C@]3(O2)C1=O [JATROPHONE]	Active	Active	Active	Toxic	Active	Dose-dependent effect	Dose-dependent effect	Tde	Active	Active	inactive	inactive	Active	inactive						
CC(=O)O[C@H]1/C2=C/[C@@H](C)C(=O)C[C@H]3[C@@H](/C=C(\C)C(=O)[C@H]2C[C@H]1C)C3(C)C						Dose-dependent effect	Dose-dependent effect	Tde	Active	Active	inactive	inactive	Active		Active	Non-Toxic	Tde	14.4	Active	Stable
